Test results taken from ChEMBL document CHEMBL4196114 (ACS Med Chem Lett, 2018).

Key:
Leishmania infantum [1] = test: Antileishmanial activity against Leishmania infantum MHOM/TN/80/IPT1 promastigotes after 72 hrs by MTT assay; assay type: functional, organism-based; conditions: MHOM/TN/80/IPT1, 72 h
How it was run: (§1)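 Promastigotes grown in Schneider's medium with 10% FCS at 22 °C. Assay in RPMI with 10% FCS, 20 mM Hepes and 2 mM glutamine, 5×10⁶ parasites/mL, seven serial dilutions from DMSO stocks, 72 h at 22 °C. MTT added for 3 h, pellet lysed in SDS/DMF, A550 read against 650 nm reference. IC50 given as mean of separate duplicate experiments; amphotericin B as reference.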

Leishmania tropica = test: Antileishmanial activity against Leishmania tropica MHOM/IT/2012/ISS3130 promastigotes after 72 hrs by MTT assay; assay type: functional, organism-based; conditions: MHOM/IT/2012/ISS3130, 72 h; how it was run: as §1
THP-1 = test: Cytotoxicity against PMA-differentiated human THP1 cells after 72 hrs by MTT assay; assay type: cell-based; conditions: THP-1, 72 h
How it was run: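 THP-1 cells at 5×10⁵ cells/mL, differentiated with 0.1 μM PMA for 48 h, then exposed to serial dilutions for 72 h. Viability read by MTT; IC50 for growth inhibition. Duplicate experiments, mean reported.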

[2] = Selectivity index, ratio of IC50 for PMA-differentiated human THP1 cells to IC50 for Leishmania infantum MHOM/TN/80/IPT1 promastigotes; assay type: toxicity; conditions: read-out: Ratio IC50
[3] = Selectivity index, ratio of IC50 for PMA-differentiated human THP1 cells to IC50 for Leishmania tropica MHOM/IT/2012/ISS3130 promastigotes; assay type: toxicity; conditions: read-out: Ratio IC50
Leishmania infantum [4] = test: Antileishmanial activity against amastigote stage of Leishmania infantum infected in PMA-differentiated human THP1 cells assessed as inhibition of parasite growth at 0.5 uM after 72 hrs by Giemsa staining based light microscopy relative to control; assay type: functional; conditions: THP-1, 72 h
How it was run: (§2)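 THP-1 cells at 5×10⁵ cells/mL differentiated with 0.1 μM PMA for 48 h, then infected with metacyclic L. infantum promastigotes (1:10 macrophage:parasite) for 24 h. Washed monolayers exposed to compound for 72 h, methanol-fixed and Giemsa-stained. Percent infected macrophages versus untreated scored by light microscopy, and IC50 derived. Single-concentration values are means of two or three experiments, IC50 of two.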

Leishmania infantum [5] = test: Antileishmanial activity against amastigote stage of Leishmania infantum infected in PMA-differentiated human THP1 cells assessed as inhibition of parasite growth after 72 hrs by Giemsa staining based light microscopy; assay type: functional, organism-based; conditions: THP-1, 72 h; how it was run: as §2
[6] = Selectivity index, ratio of IC50 for PMA-differentiated human THP1 cells to IC50 for amastigote stage of Leishmania infantum infected in PMA-differentiated human THP1 cells; assay type: toxicity; conditions: read-out: Ratio IC50
Mus musculus [7] = test: Toxicity in C57Bl/6 mouse assessed as survival at 300 mg/kg, po administered as single dose measured twice daily up to 30 days; assay type: organism-based; conditions: in vivo, 720 h
How it was run: (§3)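 Healthy female C57Bl/6 mice, groups of four or five, received one oral dose. Compound was first dissolved in DMSO, then suspended in 0.5% hydroxyethylcellulose-0.1% Tween 80. Behaviour and appearance were checked twice daily for 30 days. A dose counted as tolerated if all mice survived 30 days with normal appearance and behaviour.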

Mus musculus [8] = test: Toxicity in C57Bl/6 mouse assessed as effect on normal appearance at 300 mg/kg, po administered as single dose measured twice daily up to 30 days; assay type: organism-based; conditions: in vivo, 720 h; how it was run: as §3
Mus musculus [9] = test: Toxicity in C57Bl/6 mouse assessed as effect on normal behavior at 300 mg/kg, po administered as single dose measured twice daily up to 30 days; assay type: organism-based; conditions: in vivo, 720 h; how it was run: as §3
Leishmania infantum [10] = test: Antileishmanial activity against Leishmania infantum MHOM/TN/1980/IPT-1 amastigotes infected in Balb/c mouse assessed as reduction in liver parasite load at 100 mg/kg, po administered for 4 days measured post last dose relative to control; assay type: functional; design: scale not given: the % may be the effect or the level left
How it was run: (§4)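 Balb/c mice (18-20 g) inoculated via tail vein with 2×10⁶ semi-purified L. infantum IPT-1 amastigotes. Dosing p.o. (0.1% Tween/0.5% HEC in water, or water) or s.c. (sunflower oil, or water) for 4 or 5 consecutive days from day 9 post-infection.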

Leishmania infantum [11] = test: Antileishmanial activity against Leishmania infantum MHOM/TN/1980/IPT-1 amastigotes infected in Balb/c mouse assessed as reduction in liver parasite load at 60 mg/kg, po administered for 4 days measured post last dose relative to control; assay type: functional; design: scale not given: the % may be the effect or the level left
How it was run: as §4, with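 “post-infection. On day 13 or 14, liver weight × amastigotes per liver cell gives relative load, expressed versus the untreated control group mean.” for “post-infection.”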

Mus musculus [12] = test: Toxicity in Balb/c mouse infected with Leishmania infantum MHOM/TN/1980/IPT-1 amastigotes assessed as death at 100 mg/kg, administered for 4 days measured on day 10 to 12; assay type: organism-based; conditions: in vivo, 96 h
Leishmania infantum [13] = test: Antileishmanial activity against Leishmania infantum MHOM/TN/1980/IPT-1 amastigotes infected in Balb/c mouse assessed as reduction in liver parasite load at 10 mg/kg, sc administered for 4 days measured post last dose relative to control; assay type: functional; design: scale not given: the % may be the effect or the level left
How it was run: as §4, with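 “post-infection. On day 13 or 14, liver weight × amastigotes per liver cell gives relative load, expressed versus the untreated control group mean.” for “post-infection.”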

Leishmania infantum [14] = test: Antileishmanial activity against Leishmania infantum MHOM/TN/1980/IPT-1 amastigotes infected in Balb/c mouse assessed as reduction in liver parasite load at 5 mg/kg, sc administered for 5 days measured post last dose relative to control; assay type: functional; design: scale not given: the % may be the effect or the level left
How it was run: as §4, with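 “post-infection. On day 13 or 14, liver weight × amastigotes per liver cell gives relative load, expressed versus the untreated control group mean.” for “post-infection.”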

Leishmania infantum [15] = test: Antileishmanial activity against Leishmania infantum MHOM/TN/1980/IPT-1 amastigotes infected in po dosed Balb/c mouse assessed as reduction in liver parasite load administered for 4 to 5 days measured post last dose; assay type: functional, organism-based; how it was run: as §4
Leishmania infantum [16] = test: Antileishmanial activity against Leishmania infantum MHOM/TN/1980/IPT-1 amastigotes infected in sc dosed Balb/c mouse assessed as reduction in liver parasite load administered for 4 to 5 days measured post last dose; assay type: functional, organism-based; how it was run: as §4
BMDM [17] = test: Induction of nitric oxide production in IFNgamma-primed mouse BMDM measured after 24 hrs by Griess assay; assay type: functional, cell-based
BMDM [18] = test: Induction of reactive oxygen species production in IFNgamma-primed mouse BMDM measured after 24 hrs by H2DCFDA probe based assay; assay type: functional, cell-based

Work on `Cl.Cl.Cl.Cl.Clc1ccc2c(NCCCN3CCN(CCCNCCC45CC6CC(CC(C6)C4)C5)CC3)ccnc2c1` yielded an IC50 (Leishmania infantum [1]) of 520 nM, an IC50 (Leishmania tropica) of 510 nM and an IC50 (THP-1) of 1000 nM. For the same compound, the selectivity ratio [2] was 1.9, the selectivity ratio [3] was 2 and the inhibition at 0.5 µM (Leishmania infantum [4]) was 72.2%. For the same compound, the IC50 (Leishmania infantum [5]) was 310 nM, the selectivity ratio [6] was 3.22 and the Activity (Mus musculus [7]) was “Non-Toxic”. For the same compound, the Activity (Mus musculus [8]) was “Non-Toxic”, the Activity (Mus musculus [9]) was “Non-Toxic” and the Activity (Leishmania infantum [10]) was 100%. The Activity (Leishmania infantum [11]) was 96%, the Activity (Mus musculus [12]) was “Toxic” and the Activity (Leishmania infantum [13]) was 81%. For the same compound, the Activity (Leishmania infantum [14]) was 57%, the Activity (Leishmania infantum [15]) was “Dose-dependent effect” and the Activity (Leishmania infantum [16]) was “Dose-dependent effect”. For the same compound, the Activity (BMDM [17]) was “Dose-dependent effect” and the Activity (BMDM [18]) was “Dose-dependent effect”.
